The source made the active and inactive calls. No cut-off for these calls is given here.

Test [1] deals with A549. The test can be described thus: Cell cycle arrest in human A549 cells assessed as accumulation at sub-G0 phase at 50 nM after 24 hrs by propidium iodide staining based flow cytometry (reference value: 2 +/- 1%). In kind it is functional. A digest of the protocol: (§1)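 A549 cells maintained in DMEM (1 g/L glucose, 2 mM glutamine, penicillin/streptomycin/amphotericin B, 10% FBS) and treated for 24 h. Cells were then fixed, RNase-treated and stained with propidium iodide. DNA content was measured by flow cytometry to give cell-cycle phase distribution, including a sub-G1 peak. Data are means (±SD) of two experiments.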

Test [2] deals with HT-29. The test can be described thus: Inhibition of VEGF protein secretion in human HT-29 cells assessed as VEGF protein level at 2 nM after 48 hrs by ELISA (reference value: 100%). Format: functional. The arrangement: scale not given: the % may be the effect or the level left. (An ELISA detects its analyte on a solid surface through an enzyme-linked reagent.)
Test [3] concerns HT-29. Briefly: Downregulation of c-Myc gene expression in human HT-29 cells assessed as c-Myc mRNA level at 2 nM after 48 hrs by RT-PCR method (reference value: 100%). In kind it is functional. Put shortly: (§2)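 HT-29 cells were taken at 70–80% confluence and seeded at 1.5 x 10^5 per well. After 24 h they were exposed to compound for 48 h. Total RNA was isolated and TaqMan RT-qPCR run for VEGF-A, c-MYC and hTERT, normalized to β-actin. Expression is given as percent of DMSO control, with at least three measurements and one-sample t-tests.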

The test system of test [4] is A549. The test can be described thus: Cell cycle arrest in human A549 cells assessed as accumulation at G2/M phase at 50 nM after 24 hrs by propidium iodide staining based flow cytometry (reference value: 11 +/- 4%). Format: functional. Put shortly: as §1
(In general: A flow cytometer gives signals particle by particle.)

The subject of test [5] is HT-29. The test can be described thus: Downregulation of hTERT gene expression in human HT-29 cells assessed as hTERT mRNA level at 2 nM after 48 hrs by RT-PCR method (reference value: 100%). In kind it is functional. A digest of the protocol: as §2
Test [6] deals with A549. Briefly: Cell cycle arrest in human A549 cells assessed as accumulation at G0/G1 phase at 50 nM after 24 hrs by propidium iodide staining based flow cytometry (reference value: 73 +/- 3%). In kind it is functional. A digest of the protocol: as §1
The test system of a further test is HEK293. Briefly: Antiproliferative activity against HEK293 cells after 2 days by MTT assay. In kind it is ADME, cell-based. To be noted: Homo sapiens, HEK293, 48 h. A general note: Tetrazolium dyes change colour on reduction, which living cells bring about.
The subject of a further test is MCF7. Briefly: Antiproliferative activity against human MCF7 cells after 2 days by MTT assay. In kind it is functional, cell-based. The note with it: MCF7, 48 h.
Test [7] has as its system HT-29. Briefly: Downregulation of VEGF gene expression in human HT-29 cells assessed as VEGF mRNA level at 2 nM after 48 hrs by RT-PCR method (reference value: 100%). Format: functional. A digest of the protocol:
as §2

The subject of test [8] is A549. The test can be described thus: Antiproliferative activity against human A549 cells after 2 days by MTT assay. To be noted: A549, 48 h. Format: functional, cell-based.
Test [9] relates to A549. Briefly: Cell cycle arrest in human A549 cells assessed as accumulation at S phase at 50 nM after 24 hrs by propidium iodide staining based flow cytometry (reference value: 15 +/- 6%). In kind it is functional. A digest of the protocol:
as §1

The subject of test [10] is HT-29. The test can be described thus: Antiproliferative activity against human HT-29 cells after 2 days by MTT assay. Format: functional, cell-based. The note with it: HT-29, 48 h.
The test system of test [11] is HT-29. The test can be described thus: Downregulation of VEGF gene expression in human HT-29 cells assessed as VEGF mRNA level at 5 nM after 48 hrs by RT-PCR method (reference value: 100%). Format: functional. A digest of the protocol: as §2
For test [12], the system named is HT-29. Briefly: Downregulation of hTERT gene expression in human HT-29 cells assessed as hTERT mRNA level at 5 nM after 48 hrs by RT-PCR method (reference value: 100%). Format: functional. Put shortly:
as §2

In test [13] the test system is A549. The test can be described thus: Cell cycle arrest in human A549 cells assessed as accumulation at G2/M phase at 20 nM after 24 hrs by propidium iodide staining based flow cytometry (reference value: 11 +/- 4%). Format: functional. Put shortly:
as §1

Test [14] concerns A549. Briefly: Cell cycle arrest in human A549 cells assessed as accumulation at sub-G0 phase at 20 nM after 24 hrs by propidium iodide staining based flow cytometry (reference value: 2 +/- 1%). In kind it is functional. Put shortly: as §1
The subject of test [15] is HT-29. Briefly: Downregulation of c-Myc gene expression in human HT-29 cells assessed as c-Myc mRNA level at 5 nM after 48 hrs by RT-PCR method (reference value: 100%). Format: functional. A digest of the protocol:
as §2

The subject of test [16] is A549. The test can be described thus: Cell cycle arrest in human A549 cells assessed as accumulation at G2/M phase at 3 nM after 24 hrs by propidium iodide staining based flow cytometry. In kind it is functional. Put shortly: as §1
In test [17] the test system is HT-29. Briefly: Inhibition of VEGF protein secretion in human HT-29 cells assessed as VEGF protein level at 5 nM after 48 hrs by ELISA (reference value: 100%). Also noted: scale not given: the % may be the effect or the level left. Format: functional.
For test [18], the system named is A549. The test can be described thus: Cell cycle arrest in human A549 cells assessed as accumulation at S phase at 20 nM after 24 hrs by propidium iodide staining based flow cytometry (reference value: 15 +/- 6%). Format: functional. A digest of the protocol: as §1
Test [19] has as its system A549. Briefly: Cell cycle arrest in human A549 cells assessed as accumulation at G0/G1 phase at 20 nM after 24 hrs by propidium iodide staining based flow cytometry (reference value: 73 +/- 3%). In kind it is functional. A digest of the protocol:
as §1

Test [20] relates to HT-29. The test can be described thus: Inhibition of VEGF protein secretion in human HT-29 cells assessed as VEGF protein level at 30 nM after 48 hrs by ELISA (reference value: 100%). Format: functional. Also noted: scale not given: the % may be the effect or the level left.
The test system of test [21] is HT-29. The test can be described thus: Downregulation of c-Myc gene expression in human HT-29 cells assessed as c-Myc mRNA level at 30 nM after 48 hrs by RT-PCR method (reference value: 100%). Format: functional. Put shortly:
as §2

For test [22], the system named is HT-29. The test can be described thus: Downregulation of VEGF gene expression in human HT-29 cells assessed as VEGF mRNA level at 30 nM after 48 hrs by RT-PCR method (reference value: 100%). Format: functional. A digest of the protocol:
as §2

The test system of test [23] is HT-29. The test can be described thus: Downregulation of hTERT gene expression in human HT-29 cells assessed as hTERT mRNA level at 30 nM after 48 hrs by RT-PCR method (reference value: 100%). In kind it is functional. Put shortly:
as §2

As to `COc1cc2c(c(OC)c1OC)-c1ccc(OC)c(=O)cc1[C@@H](NC(=O)c1cccc(C)c1)CC2`, the Activity in the test with A549 [1] is given as 16%; in the test on HT-29 [2], 76%; in the test on HT-29 [3], 44%; in the test with A549 [4] it was 45%; with HT-29 [5], 74%; with A549 [6], 29%. The Activity worked out at 53% with HT-29 [7] and 10% with A549 [9]. Further, the IC50 (commonly the concentration at which inhibition is half-maximal) with HEK293 turned out to be 3.1 nM; in the test on MCF7, 5.6 nM; in the test on A549 [8], 8.7 nM; in the test with HT-29 [10], 2.23 nM.
On to `COc1cc2c(c(OC)c1OC)-c1ccc(OC)c(=O)cc1[C@@H](NC(=O)c1ccccc1Br)CC2`, for which the Activity with HT-29 [11] was 57%; with HT-29 [12], 88%; in the test with A549 [13], 47%; with A549 [14], 4%; in the test on HT-29 [15], 50%; in the test with HT-29 [17], 80%. The Activity in the test on A549 [18] is 22%; in the test with A549 [19], 27%. Also, the 50% inhibitory concentration (IC50) in the test on HEK293 was 8.5 nM; in the test with MCF7, 7.6 nM; in the test with A549 [8], 13 nM; in the test on HT-29 [10] it was 5.8 nM. In addition, the outcome in the test on A549 [16] was Active.
Consider `COc1cc2c(c(OC)c1OC)-c1ccc(OC)c(=O)cc1[C@@H](NC(=O)c1ccc(C(C)(C)C)cc1)CC2`, for which the Activity in the test with HT-29 [20] was 61%; in the test with HT-29 [21], 82%; in the test on HT-29 [22] it was 73%; with HT-29 [23] it was more than 100%. Also, the IC50 with HEK293 is 58 nM; in the test with MCF7, 24 nM; with A549 [8], 36 nM; in the test with HT-29 [10], 32.7 nM.

For the origin of these results see ChEMBL document CHEMBL4196091 (Eur J Med Chem, 2018).
